In ChEMBL document CHEMBL3585244, “Click Chemistry in Lead Optimization of Boronic Acids as β-Lactamase Inhibitors” (J Med Chem, 2015):
pIC50, pKi: −log10 of the molar value. ≈ marks a conversion by molar mass, not a printed value.

Columns and labels:
[1] = (§1) Inhibition of Pseudomonas aeruginosa beta-lactamase PDC3 expressed in Escherichia coli BL21 (DE3) RP CodonPlus incubated for 5 mins before nitrocefin substrate addition by spectrophotometry
Procedure, shortened: (§2)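 PDC-3 from P. aeruginosa 18SH subcloned in pET 24a, expressed in E. coli BL21(DE3) RP CodonPlus (37 °C, 0.5 mM IPTG at A600 0.6), purified by isoelectric focusing and FPLC.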

Pseudomonas aeruginosa = test: as §1; conditions: TDE = time-dependent effect; procedure, shortened: as §2
[2] = (§3) Inhibition of Enterobacter cloacae beta-lactamase P99 expressed in Escherichia coli AS226-51 incubated for 5 mins before nitrocefin substrate addition by spectrophotometry
Procedure, shortened: (§4)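 P99 expressed from pCS980 in E. coli AS226-51, grown in SOB with kanamycin at 37 °C and induced with 0.5 mM IPTG at A600 0.6. Purified by preparative isoelectric focusing, gel filtration and cation exchange. Inhibitor preincubated with enzyme for 5 min in 10 mM PBS pH 7.4 at room temperature. […] Ki = IC50/(1+[S]/Km).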

Enterobacter cloacae = test: as §3; conditions: TDE = time-dependent effect; procedure, shortened: as §4
Escherichia coli [3] = test: Potentiation of cefotaxime-induced antimicrobial effect against wild type Escherichia coli DH10B assessed as cefotaxime MIC at 4 ug/ml by agar dilution method; assay type: functional
[4] = Inhibition of beta-lactamase PDC-3 (unknown origin) expressed in Escherichia coli DH10B assessed as cefotaxime MIC at 4 ug/ml by agar dilution method
Procedure, shortened: (§5)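 MICs by cation-adjusted Mueller-Hinton agar dilution following CLSI standards. E. coli DH10B carried blaPDC-3 (from P. aeruginosa 18SH) or blaP99 subcloned in pBC SK(-). Cefotaxime was varied from 0 to 64 µg/ml, with boronate held constant at 4 µg/ml.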

[5] = Inhibition of beta-lactamase P99 (unknown origin) expressed in Escherichia coli DH10B assessed as cefotaxime MIC at 4 ug/ml by agar dilution method; procedure, shortened: as §5
Escherichia coli [6] = test: Antimicrobial activity against wild type Escherichia coli DH10B by agar dilution method; assay type: functional
Procedure, shortened: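 MICs by cation-adjusted Mueller-Hinton agar dilution following CLSI standards. The E. coli DH10B host carried no β-lactamase gene.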

Escherichia coli [7] = test: Antimicrobial activity against wild type Escherichia coli DH10B producing beta-lactamase PDC3 by agar dilution method; assay type: functional
Procedure, shortened: (§6)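 E. coli DH10B carrying bla genes in pBC SK(-) vector; MICs in µg/mL by agar dilution on cation-adjusted Mueller-Hinton agar per CLSI standards.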

Escherichia coli [8] = test: Antimicrobial activity against wild type Escherichia coli DH10B producing beta-lactamase P99 by agar dilution method; assay type: functional; procedure, shortened: as §6

Row | SMILES | pIC50 [1] | time-dependent effect (Pseudomonas aeruginosa) | pIC50 [2] | inhibition (Enterobacter cloacae) | pKi [1] | pKi [2] | MIC (Escherichia coli [3]) [µg/mL] | MIC [4] [µg/mL] | MIC [5] [µg/mL] | MIC (Escherichia coli [6]) [µg/mL] | MIC (Escherichia coli [7]) [µg/mL] | MIC (Escherichia coli [8]) [µg/mL]
1 | Nc1cccc(-c2cn(C[C@H](NC(=O)Cc3cccs3)B(O)O)nn2)c1 | 6.55 | tde | 6.44 | tde |  |  |  |  |  |  |  | 
2 | Nc1cccc(-c2cn(C[C@H](NC(=O)Cc3ccccc3)B(O)O)nn2)c1 | 6.40 | tde | 6.22 | tde |  |  |  |  |  |  |  | 
3 | CC(=O)N[C@@H](Cn1cc(C(C)(C)O)nn1)B(O)O | 4.74 | tde | 4.15 | tde |  |  |  |  |  |  |  | 
4 | CC(C)(O)c1cn(C[C@H](NC(=O)Cc2ccccc2)B(O)O)nn1 | 5.93 | tde | 6.18 | tde |  |  |  |  |  |  |  | 
5 | O=C(Cc1cccs1)N[C@@H](Cn1ccnn1)B(O)O | 5.89 | tde | 6.10 | tde | 6.79 | 6.87 |  |  |  |  |  | 
6 | CC(=O)N[C@@H](Cn1cc(C(=O)O)nn1)B(O)O | 5.30 | tde | 4.57 | tde |  |  |  |  |  |  |  | 
7 | O=C(Cc1ccccc1)N[C@@H](Cn1cc(C(=O)O)nn1)B(O)O | 6.64 | tde | 6.96 | tde |  |  |  |  |  |  |  | 
8 | O=C(Cc1cccs1)NCB(O)O | 5.48 | tde | 5.57 | tde | 6.39 | 6.35 | < 0.125 | 2 | 2 |  |  | 
9 | CC(=O)N[C@@H](Cn1cc(-c2ccccc2)nn1)B(O)O | 5.03 | tde | 4.88 | tde |  |  |  |  |  |  |  | 
10 | CC(C)(O)c1cn(C[C@H](NC(=O)Cc2cccs2)B(O)O)nn1 | 6.60 | tde | 6.38 | tde |  |  |  |  |  |  |  | 
11 | O=C(Cc1ccccc1)N[C@@H](Cn1cc(-c2ccccc2)nn1)B(O)O | 6.52 | tde | 6.82 | tde |  |  |  |  |  |  |  | 
12 | O=C(Cc1cccs1)N[C@@H](Cn1cc(-c2cccc(C(=O)O)c2)nn1)B(O)O | 7.17 | tde | 7.08 | tde | 8.10 | 7.85 | < 0.125 | 1 | 4 |  |  | 
13 | O=C(Cc1cccs1)N[C@@H](Cn1cc(-c2ccccc2)nn1)B(O)O | 6.52 | tde | 6.49 | tde |  |  |  |  |  |  |  | 
14 | CO/N=C(\C(=O)N[C@@H]1C(=O)N2C(C(=O)O)=C(COC(C)=O)CS[C@H]12)c1csc(N)n1 [CEFOTAXIME] |  |  |  |  |  |  |  |  |  | < 0.125 | 16 (≈ 35.1 µM) | 16 (≈ 35.1 µM)
15 | O=C(Cc1cccs1)N[C@@H](Cc1cccc(C(=O)O)c1)B(O)O | 6.82 | tde | 7.00 | tde | 7.89 | 7.82 | < 0.125 | 4 | 4 |  |  | 
16 | O=C(Cc1cccs1)N[C@@H](Cn1cc(C(=O)O)nn1)B(O)O | 7.46 | tde | 6.85 | tde | 8.40 | 7.64 | < 0.125 | 0.5 | 2 |  |  | 
17 | O=C(Cc1ccccc1)N[C@@H](Cn1cc(-c2cccc(C(=O)O)c2)nn1)B(O)O | 6.92 | tde | 6.96 | tde |  |  |  |  |  |  |  | 
